Columns and labels:
IGROV-1 = assay: Growth inhibition of human IGROV1 cells assessed as cell growth at 10 uM after 48 hrs by sulforhodamine B assay; format: functional; conditions: IGROV-1, 48 h, read-out: Activity
Outline: (§1)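 NCI-60 single-dose screen at 10 µM: cells in RPMI 1640 with 5% FBS, preincubated 24 h, then exposed 48 h at 37 °C. TCA fixation (16% final for suspension cells), SRB staining, absorbance 515 nm. Percent growth relative to time-zero and untreated control plates; negative values indicate cell kill.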

[1] = Growth inhibition of human EKVX cells after 48 hrs by sulforhodamine B assay; format: functional
Outline: (§2)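 NCI-60 screen: cells in RPMI 1640 with 5% FBS and 2 mM glutamine, 5000–40,000 cells/well, preincubated 24 h. Five concentrations (10-fold dilutions; 100 to 0.001 µM) applied for 48 h at 37 °C. TCA fixation, SRB stain, absorbance at 515 nm. Time-zero plates included; GI50 where 100×(T−T0)/(C−T0)=50.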

SNB-19 [2] = assay: Growth inhibition of human SNB19 cells after 48 hrs by sulforhodamine B assay; format: functional; conditions: SNB-19, 48 h
Outline: (§3)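 NCI-60 five-dose screen. Cells were grown in RPMI 1640 with 5% FBS and 2 mM L-glutamine, plated at 5000–40,000 cells/well and incubated 24 h before dosing, with T0 plates TCA-fixed. DMSO stocks were diluted to doses of […] and exposed 48 h at 37 °C, 5% CO2. Cells were fixed with cold TCA (final 10%, 60 min, 4 °C), stained with 0.4% SRB in 1% acetic acid for 10 min, solubilized in 10 mM trizma base and read at 515 nm. GI50 is where 100×(T−T0)/(C−T0)=50.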

SK-MEL-2 = assay: Growth inhibition of human SK-MEL-2 cells assessed as cell growth at 10 uM after 48 hrs by sulforhodamine B assay; format: functional; conditions: SK-MEL-2, 48 h, read-out: Activity
Outline: (§4)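 Single-dose NCI-60 screen: adherent cells in RPMI 1640 with 5% FBS were exposed to 10 µM for 48 h at 37 °C after a 24 h preincubation. They were fixed in situ with cold TCA (10% final), stained with 0.4% SRB in 1% acetic acid, solubilized in 10 mM Tris base, and read at 515 nm. Percent growth was taken relative to time-zero and control plates.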

[3] = Growth inhibition of human HCC2998 cells assessed as cell growth at 10 uM after 48 hrs by sulforhodamine B assay; format: functional; conditions: HCC 2998, 48 h, read-out: Activity; outline: as §1
ACHN = assay: Growth inhibition of human ACHN cells after 48 hrs by sulforhodamine B assay; format: functional; outline: as §2
NCI-H23 = assay: Growth inhibition of human NCI-H23 cells assessed as cell growth at 10 uM after 48 hrs by sulforhodamine B assay; format: functional; conditions: NCI-H23, 48 h, read-out: Activity; outline: as §4
A498 = assay: Growth inhibition of human A498 cells assessed as cell growth at 10 uM after 48 hrs by sulforhodamine B assay; format: functional; conditions: A498, 48 h, read-out: Activity; outline: as §1
COLO 205 = assay: Growth inhibition of human COLO205 cells assessed as cell growth at 10 uM after 48 hrs by sulforhodamine B assay; format: functional; conditions: COLO 205, 48 h, read-out: Activity; outline: as §1
NCI-H460 = assay: Growth inhibition of human NCI-H460 cells assessed as cell growth at 10 uM after 48 hrs by sulforhodamine B assay; format: functional; conditions: NCI-H460, 48 h, read-out: Activity; outline: as §4
SNB-19 [4] = assay: Growth inhibition of human SNB19 cells assessed as cell growth at 10 uM after 48 hrs by sulforhodamine B assay; format: functional; conditions: SNB-19, 48 h, read-out: Activity
Outline: (§5)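 Single-dose NCI-60 test at 10 µM. Cells were grown in RPMI 1640 with 5% FBS and 2 mM L-glutamine, preincubated 24 h, with T0 plates TCA-fixed. Exposure was 48 h at 37 °C, 5% CO2. Cells were fixed with cold TCA (final 10%, 4 °C, 60 min), stained with SRB and read at 515 nm. Percent growth was taken relative to T0 and untreated control; negative values denote cell kill.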

Malme-3M = assay: Growth inhibition of human MALME-3M cells assessed as cell growth at 10 uM after 48 hrs by sulforhodamine B assay; format: functional; conditions: read-out: Activity; outline: as §4
OVCAR-3 = assay: Growth inhibition of human OVCAR3 cells after 48 hrs by sulforhodamine B assay; format: functional; conditions: OVCAR-3, 48 h
Outline: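 NCI-60 panel cells grown in RPMI 1640 with 5% FBS and 2 mM L-glutamine, seeded at 5000–40,000 cells/well and preincubated 24 h. Five 10-fold dilutions (0.001–100 µM) from DMSO stocks were added for 48 h at 37 °C. Adherent cells were fixed with cold TCA (10% final) for 60 min at 4 °C, stained with 0.4% SRB, and read at 515 nm. GI50 was set where 100×(T−T0)/(C−T0)=50.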

SR = assay: Growth inhibition of human SR cells assessed as cell growth at 10 uM after 48 hrs by sulforhodamine B assay; format: functional; conditions: read-out: Activity
Outline: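 Suspension line in RPMI 1640 with 5% FBS, single 10 µM dose for 48 h. Settled cells were fixed with TCA (final 16%), then SRB-stained and read at 515 nm. Percent growth was taken versus T0 and control; negative values denote cytotoxicity.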

UO-31 = assay: Growth inhibition of human UO31 cells assessed as cell growth at 10 uM after 48 hrs by sulforhodamine B assay; format: functional; conditions: UO-31, 48 h, read-out: Activity; outline: as §5
RPMI-8226 = assay: Growth inhibition of human RPMI8226 cells assessed as cell growth at 10 uM after 48 hrs by sulforhodamine B assay; format: functional; conditions: RPMI-8226, 48 h, read-out: Activity
Outline: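 Single 10 µM dose applied to suspension cells in RPMI 1640 with 5% FBS and 2 mM L-glutamine for 48 h at 37 °C. Settled cells were fixed with 80% TCA (16% final), stained with SRB, and read at 515 nm. Percent growth was calculated against time-zero and untreated control optical densities.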

U-251 = assay: Growth inhibition of human U251 cells after 48 hrs by sulforhodamine B assay; format: functional; conditions: U-251, 48 h; outline: as §3
SF-295 = assay: Growth inhibition of human SF295 cells assessed as cell growth at 10 uM after 48 hrs by sulforhodamine B assay; format: functional; conditions: SF-295, 48 h, read-out: Activity; outline: as §4
MDA-MB-231 = assay: Antiproliferative activity against human MDA-MB-231 cells by MTT assay; format: functional, cell-based
Outline: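 Cells plated at 8 × 10^3/well (MDA-MB-231) or 10^4/well (MCF7) in 96-well plates. Compounds fed in media with 5% FBS (MDA-MB-231) or 1% FBS (MCF7). MTT read-out of viable cells.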

PC-3 = assay: Growth inhibition of human PC3 cells assessed as cell growth at 10 uM after 48 hrs by sulforhodamine B assay; format: functional; conditions: PC-3, 48 h, read-out: Activity; outline: as §4
MDA-MB-435 = assay: Growth inhibition of human MDA-MB-435 cells assessed as cell growth at 10 uM after 48 hrs by sulforhodamine B assay; format: functional; conditions: MDA-MB-435, 48 h, read-out: Activity; outline: as §4

SMILES	growth at 10 µM (IGROV-1)	GI50 [1]	GI50 (SNB-19 [2])	growth at 10 µM (SK-MEL-2)	growth at 10 µM [3]	GI50 (ACHN)	growth at 10 µM (NCI-H23)	growth at 10 µM (A498)	growth at 10 µM (COLO 205)	growth at 10 µM (NCI-H460)	growth at 10 µM (SNB-19 [4])	growth at 10 µM (Malme-3M)	GI50 (OVCAR-3)	growth at 10 µM (SR)	growth at 10 µM (UO-31)	growth at 10 µM (RPMI-8226)	GI50 (U-251)	growth at 10 µM (SF-295)	growth at 10 µM (PC-3)	growth at 10 µM (MDA-MB-435)	also measured
CC(C)=CCC/C(C)=C/CC/C(C)=C/CC[C@]1(C)CCc2c3c(c(C)c(C)c2O1)OCN(CCCCCCO)C3	-23.6%	2660 nM	2480 nM	91.8%	-63.7%	2750 nM	47%	111%	31.8%	2.49%	18.1%	85.7%	2820 nM	-34.8%	42.7%	82.4%	2730 nM	61.7%	51%	22.1%	IC50 (MDA-MB-231): > 10000 nM
COc1ccc(CCN2COc3c(C)c(C)c4c(c3C2)CC[C@@](C)(CC/C=C(\C)CC/C=C(\C)CCC=C(C)C)O4)cc1OC	87.4%	–	–	120%	70.5%	–	102%	108%	86.7%	103%	104%	93.6%	–	54.6%	76.2%	64.6%	–	108%	94.3%	90.7%	IC50 (MDA-MB-231): > 50000 nM
CC(C)=CCC/C(C)=C/CC/C(C)=C/CC[C@]1(C)CCc2c3c(cc(C)c2O1)OCN(C1CCN(Cc2ccccc2)CC1)C3	-48.5%	1690 nM	1610 nM	109%	-36.1%	1880 nM	38.7%	63.2%	-36.5%	-78.7%	68.2%	122%	1390 nM	-35%	57.8%	14.6%	1510 nM	93.2%	33.2%	3.07%	–
CC(C)=CCC/C(C)=C/CC/C(C)=C/CC[C@]1(C)CCc2c3c(c(C)c(C)c2O1)OCN(CCCCCCCCO)C3	-53.1%	3040 nM	2470 nM	71.7%	-87%	2620 nM	56.1%	117%	14.9%	9.26%	73.6%	71.7%	2790 nM	-37.8%	27.9%	71.2%	2610 nM	48.1%	26.8%	-21.4%	IC50 (MDA-MB-231): > 20000 nM
